The record followed here is ChEMBL document CHEMBL1131062, “Synthesis and pharmacological characterization of O-alkynyloximes of tropinone and N-methylpiperidinone as muscarinic agonists” (J Med Chem, 1998).

The structures appear in SMILES notation. Where “and” joins values, the source holds several entries; their conditions need not be identical. Equal entries are not always repeated.

One assay is filed under the species Rattus norvegicus. The experiment in a line: Concentration required to relax phenylephrine-precontracted aortic rings by 50% in endothelium intact rat aorta. To be noted: read-out: ED50 (the source's name). The class given is functional. Put shortly:
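Endothelium-intact rat aortic rings equilibrated 60 min at 37 °C under 95% O2/5% CO2. Endothelium confirmed by relaxation to 10^-6 M ACh. After washout, rings precontracted with 10^-7 M phenylephrine. Test compound added cumulatively (10^-6–10^-4 M) at 2-min intervals. Each ring used once. ED50 taken from percent phenylephrine response versus concentration.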

The target of assay [1] is T1, Muscarinic acetylcholine receptor M2 (Rattus norvegicus, UniProt P10980).
T1 sequence (P10980 whole entry): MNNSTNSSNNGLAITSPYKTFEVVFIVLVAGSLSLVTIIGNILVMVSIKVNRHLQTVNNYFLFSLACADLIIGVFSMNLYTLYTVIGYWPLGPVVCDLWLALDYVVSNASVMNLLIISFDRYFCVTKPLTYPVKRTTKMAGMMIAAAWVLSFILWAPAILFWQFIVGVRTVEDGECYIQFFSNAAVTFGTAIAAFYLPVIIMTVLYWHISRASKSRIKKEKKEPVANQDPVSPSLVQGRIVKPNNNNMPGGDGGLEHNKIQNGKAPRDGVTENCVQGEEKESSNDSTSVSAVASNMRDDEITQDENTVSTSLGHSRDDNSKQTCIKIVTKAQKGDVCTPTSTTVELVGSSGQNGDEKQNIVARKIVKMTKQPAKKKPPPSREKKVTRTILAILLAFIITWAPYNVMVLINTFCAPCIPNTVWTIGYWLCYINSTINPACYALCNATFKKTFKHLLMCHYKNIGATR
The assay is described as follows: Binding affinity to Muscarinic acetylcholine receptor M2 by measuring its ability to displace [3H]N-methylscopolamine binding in rat heart. Put shortly:
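Rat heart ventricle membranes, homogenized in sucrose/TRIS and washed in Na+/Mg2+ HEPES buffer pH 7.4. Nonspecific binding defined with 1 μM (±)-QNB. Bound ligand separated by centrifugation and counted by scintillation. Triplicate determinations. Ki derived from IC50 by Cheng–Prusoff.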

Assay [2] deals with Muscarinic receptor M1 and M2 (Rattus norvegicus) (UniProt P08482+P10980). The experiment in a line: Inhibitory selectivity for Muscarinic receptors M2 and M1. The class given is protein assay. Put shortly: (§1)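 Ratios of Ki values from rat tissue displacement binding. M1 used cerebral cortex with 0.5 nM [3H]pirenzepine. M2 used heart ventricle and M3 used submandibulary gland, both with 0.3 nM [3H]-N-methylscopolamine. All incubations ran 45 min at 30 °C with test compound at 10 nM–10 mM. Ki obtained by Cheng–Prusoff. Three independent experiments.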
Chain of Muscarinic receptor M1 and M2 (Rattus norvegicus) (P08482 whole entry, looked up, one chain of several): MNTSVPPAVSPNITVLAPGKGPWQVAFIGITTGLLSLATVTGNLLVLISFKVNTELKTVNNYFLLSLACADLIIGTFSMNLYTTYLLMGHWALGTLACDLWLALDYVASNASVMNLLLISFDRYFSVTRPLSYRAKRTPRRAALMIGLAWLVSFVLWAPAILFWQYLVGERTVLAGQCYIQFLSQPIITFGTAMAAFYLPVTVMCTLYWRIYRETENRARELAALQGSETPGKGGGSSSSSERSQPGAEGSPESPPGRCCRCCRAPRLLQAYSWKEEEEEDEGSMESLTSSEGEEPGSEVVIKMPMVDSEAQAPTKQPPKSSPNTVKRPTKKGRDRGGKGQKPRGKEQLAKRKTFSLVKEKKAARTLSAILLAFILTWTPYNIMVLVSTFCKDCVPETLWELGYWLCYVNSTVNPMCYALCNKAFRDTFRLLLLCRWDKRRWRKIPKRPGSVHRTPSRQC

Assay [3] is described as follows: Inhibitory selectivity for Muscarinic receptors M3 and M1. Put shortly: as §1
The target in assay [4] is Muscarinic receptor M2 and M3 (Rattus norvegicus) (UniProt P08483+P10980). The assay is described as follows: Inhibitory selectivity for Muscarinic receptors M3 and M2. The class given is protein assay. Put shortly:
as §1

Assay [5] addresses T2, Muscarinic acetylcholine receptor M3 (Rattus norvegicus, UniProt P08483). The assay is described as follows: Binding affinity to Muscarinic acetylcholine receptor M3 by measuring its ability to displace [3H]N-methylscopolamine binding in rat submandibulary gland. A digest of the protocol:
(§2)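 Rat submandibulary gland membranes prepared in Na+/Mg2+ HEPES buffer pH 7.4. Incubated 45 min at 30 °C with 0.3 nM [3H]-N-methylscopolamine and test compound (10 nM–10 mM). Nonspecific binding defined with 1 μM (±)-QNB. Pellet obtained by centrifugation and counted by scintillation. Triplicate determinations. Ki derived from IC50 by Cheng–Prusoff.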

The species entered for the next assay is Oryctolagus cuniculus. The assay is described as follows: Concentration required to relax phenylephrine-precontracted aortic rings by 50% in endothelium denuded rabbit aorta. The conditions noted are these: read-out: ED50 (the source's name).
In assay [6] the target is T2, Muscarinic acetylcholine receptor M3. The experiment in a line: The compound was evaluated for its ability to inhibit [3H]NMS binding to Muscarinic acetylcholine receptor in submandibular salivary gland. The format is tissue-based. Put shortly:
as §2

T2 sequence (P08483 whole entry): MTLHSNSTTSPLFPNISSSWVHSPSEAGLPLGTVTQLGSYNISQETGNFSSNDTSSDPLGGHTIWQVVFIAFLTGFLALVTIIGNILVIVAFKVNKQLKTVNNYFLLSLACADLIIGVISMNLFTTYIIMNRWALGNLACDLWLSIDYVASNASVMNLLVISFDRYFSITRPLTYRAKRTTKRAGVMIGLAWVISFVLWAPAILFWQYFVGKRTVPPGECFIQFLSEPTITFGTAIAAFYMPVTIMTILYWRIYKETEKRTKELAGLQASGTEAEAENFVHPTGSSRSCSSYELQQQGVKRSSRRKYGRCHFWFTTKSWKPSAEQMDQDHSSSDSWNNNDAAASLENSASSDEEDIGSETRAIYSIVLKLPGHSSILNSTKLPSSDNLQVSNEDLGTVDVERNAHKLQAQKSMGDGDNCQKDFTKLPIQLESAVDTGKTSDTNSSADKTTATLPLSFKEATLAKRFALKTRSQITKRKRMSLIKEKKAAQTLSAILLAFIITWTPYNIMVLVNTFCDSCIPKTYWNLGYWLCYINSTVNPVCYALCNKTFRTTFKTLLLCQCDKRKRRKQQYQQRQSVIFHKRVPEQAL
Chain of Muscarinic receptor M2 and M3 (Rattus norvegicus) (P08483 whole entry, looked up, one chain of several): as the sequence (P08483 whole entry) above

`C#CCC(C)ON=C1CCN(C)CC1` (configuration not stated): the EC50 in the assay filed under Rattus norvegicus came out at 5 µM; in the assay listed under Oryctolagus cuniculus, 25 µM. In addition, the Ki in assay [1] was 10 µM; in assay [5], 50.1 µM. Moreover, the Selectivity ratio is 2.9 in assay [2], 15 in assay [3] and 5.4 in assay [4].
Turning to `CCC#CCON=C1CCN(C)CC1`, the EC50 worked out at 6.2 µM in the assay filed under Rattus norvegicus and 12 µM in the assay filed under Oryctolagus cuniculus. Further, the Ki in assay [1] was 15.8 µM; in assay [5] it was 20 µM. Moreover, the Selectivity ratio in assay [2] turned out to be 4; in assay [3] it was 5.4; in assay [4], 1.4.
As to `CC#CCCON=C1CC2CCC(C1)N2C`, the EC50 in the assay filed under Rattus norvegicus was 7.8 µM; in the assay listed under Oryctolagus cuniculus it was 9.8 µM. For the same compound, the Ki was 3.16 µM in assay [1] and 2.51 µM in assay [5]. Further, the Selectivity ratio in assay [2] was 4.5; in assay [3] it was 3; in assay [4], 0.66.
Consider `CC#CCON=C1CCN(C)CC1`, for which the EC50 in the assay listed under Rattus norvegicus and in the assay listed under Oryctolagus cuniculus was 8.7 µM throughout. For the same compound, the Ki in assay [1] is 7.94 µM; in assay [5] it was 126 µM. In addition, the Selectivity ratio in assay [2] came out at 2; in assay [3] it was 35; in assay [4], 17.
As to `CC#CCCON=C1CCN(C)CC1`, the EC50 in the assay listed under Rattus norvegicus came to 6.3 µM. Further, the inhibition constant (Ki) was 15.8 µM in assay [1] and 39.8 µM in assay [5]. Also, the Selectivity ratio in assay [2] amounted to 7.5; in assay [3] it was 2; in assay [4], 0.27.
With `C#CCCCON=C1CCN(C)CC1`, the EC50 was 9.3 µM in the assay listed under Rattus norvegicus and 13 µM in the assay filed under Oryctolagus cuniculus. Further, the Ki in assay [1] is 10 µM; in assay [5], 15.8 µM. For the same compound, the Selectivity ratio stood at 1.1 in assay [2], 1.7 in assay [3] and 1.5 in assay [4].
As to `C#CC(C)ON=C1CC2CCC(C1)N2C` (configuration not stated), the results for the EC50 in the assay filed under Rattus norvegicus and in the assay listed under Oryctolagus cuniculus were 6.9 µM and 26 µM, respectively. Also, the results for the inhibitory constant (Ki) in assay [1] and in assay [5] were 6.31 µM and 3.98 µM, respectively. The Selectivity ratio in assay [2] came out at 4.5; in assay [3], 0.46; in assay [4], 0.72.
Consider `C#CCON=C1CC2CCC(C1)N2C`, for which the EC50 stood at 3.5 µM in the assay listed under Rattus norvegicus and 7.1 µM in the assay listed under Oryctolagus cuniculus. For the same compound, in assay [1], the Ki was 6.31 µM and 25.1 µM. Further, the figures for the Selectivity ratio in assay [2], in assay [3] and in assay [4] were 4.2, 4.6 and 1.1, respectively.
In the case of `C#CCCON=C1CCN(C)CC1`, the results for the EC50 in the assay filed under Rattus norvegicus and in the assay listed under Oryctolagus cuniculus were 7.4 µM and 28 µM, respectively. Besides, the figures for the inhibitory constant (Ki) in assay [1] and in assay [5] were 10 µM and 39.8 µM, respectively. The Selectivity ratio was determined as 6.2 in assay [2], 25 in assay [3] and 3.7 in assay [4].
Take `CN1C2CCC1CC(=NO)C2`: the results for the EC50 in the assay listed under Rattus norvegicus and in the assay filed under Oryctolagus cuniculus were 53 µM and 320 µM, respectively. The Ki is 39.8 µM in assay [1] and 794 µM in assay [5]. Besides, the Selectivity ratio stood at 0.74 in assay [2], 1.4 in assay [3] and 18 in assay [4].
With `C#CC(CC)ON=C1CCN(C)CC1` (configuration not stated), the EC50 in the assay listed under Rattus norvegicus was 7.6 µM; in the assay listed under Oryctolagus cuniculus, 18 µM. Besides, the Ki in assay [1] and in assay [5] was 10 µM throughout. Besides, the Selectivity ratio in assay [2] was 1.8; in assay [3] it was 1.5; in assay [4], 0.85.
Consider `CC#CCON=C1CC2CCC(C1)N2C`, for which the EC50 was found to be 3.4 µM in the assay listed under Rattus norvegicus and 4.8 µM in the assay listed under Oryctolagus cuniculus. The values for the Ki in assay [1], in assay [6] and in assay [5] were 12.6 µM, 20 µM and 15.8 µM, respectively. The Selectivity ratio in assay [2] is 24; in assay [3] it was 27; in assay [4], 1.1.
Regarding `C#CCCCON=C1CC2CCC(C1)N2C`, the EC50 in the assay listed under Rattus norvegicus was 5.9 µM; in the assay filed under Oryctolagus cuniculus it was 6.5 µM. In addition, the Ki in assay [1] is 6.31 µM; in assay [5] it was 10 µM. The Selectivity ratio worked out at 12 in assay [2], 16 in assay [3] and 1.3 in assay [4].
For `CON=C1CCN(C)CC1`, the figures for the EC50 in the assay listed under Rattus norvegicus and in the assay filed under Oryctolagus cuniculus were 13 µM and 260 µM, respectively. Also, the Ki is 39.8 µM in assay [1] and 25.1 µM in assay [5]. For the same compound, the values for the Selectivity ratio in assay [2], in assay [3] and in assay [4] were 0.74, 0.51 and 0.71, respectively.
On to `CN1CCC(=NO)CC1`, for which the EC50 turned out to be 43 µM in the assay listed under Rattus norvegicus and 78 µM in the assay filed under Oryctolagus cuniculus. The Ki in assay [1] is 398 µM; in assay [5], 3160 µM. Moreover, the Selectivity ratio came to 0.9 in assay [2], 7.6 in assay [3] and 8.5 in assay [4].
For `O=C1CCCN1CC#CCN1CCCC1` [OXOTREMORINE], the EC50 in the assay listed under Rattus norvegicus is 0.044 µM. For the same compound, the results for the Ki in assay [1] and in assay [5] were 0.2 µM and 0.398 µM, respectively. For the same compound, the Selectivity ratio in assay [2] stood at 0.32; in assay [3] it was 0.63; in assay [4] it was 2.
With `COC(=O)C1=CCCN(C)C1` [ARECOLINE], the EC50 in the assay filed under Rattus norvegicus amounted to 1.6 µM.
For `C[N+](C)(C)CC#CCOC(=O)Nc1cccc(Cl)c1`, the figures for the EC50 in the assay filed under Rattus norvegicus and in the assay filed under Oryctolagus cuniculus were 9.6 µM and 0.35 µM, respectively. Besides, in assay [1], affinity was put at a Ki of 6.31 µM. For the same compound, the results for the Selectivity ratio in assay [2], in assay [3] and in assay [4] were 1.4, 0.46 and 0.33, respectively.
For `CON=C1CC2CCC(C1)N2C`, the EC50 in the assay filed under Rattus norvegicus and in the assay filed under Oryctolagus cuniculus was 11 µM throughout. For the same compound, the Ki in assay [1] was 126 µM; in assay [5] it was 100 µM. In addition, the Selectivity ratio amounted to 0.14 in assay [2], 0.1 in assay [3] and 0.74 in assay [4].
As for `CCC#CCON=C1CC2CCC(C1)N2C`, the EC50 in the assay listed under Rattus norvegicus worked out at 1.3 µM; in the assay listed under Oryctolagus cuniculus it was 3.5 µM. The Ki was 12.6 µM in assay [1], 79.4 µM in assay [6] and 3.16 µM in assay [5]. Also, the Selectivity ratio stood at 2.4 in assay [2], 0.56 in assay [3] and 0.23 in assay [4].
For `C#CCON=C1CCN(C)CC1`, the results for the EC50 in the assay filed under Rattus norvegicus and in the assay filed under Oryctolagus cuniculus were 6.8 µM and 11 µM, respectively. Besides, the Ki in assay [1] is 25.1 µM; in assay [5] it was 20 µM. Further, the figures for the Selectivity ratio in assay [2], in assay [3] and in assay [4] were 0.59, 0.42 and 0.72, respectively.
For the compound `C#CC(C)ON=C1CCN(C)CC1` (configuration not stated), the results for the EC50 in the assay listed under Rattus norvegicus and in the assay filed under Oryctolagus cuniculus were 7.8 µM and 41 µM, respectively. Besides, the Ki in assay [1] was 12.6 µM; in assay [5] it was 79.4 µM. In addition, the Selectivity ratio in assay [2] was found to be 2.2; in assay [3], 14; in assay [4] it was 6.3.
On to `C#CCC(C)ON=C1CC2CCC(C1)N2C` (configuration not stated), for which the EC50 in the assay listed under Rattus norvegicus amounted to 5.4 µM; in the assay filed under Oryctolagus cuniculus, 23 µM. In addition, the Ki in assay [1] is 1.58 µM; in assay [5] it was 3.16 µM. For the same compound, the results for the Selectivity ratio in assay [2], in assay [3] and in assay [4] were 16, 29 and 1.8, respectively.
Turning to `C#CC(CC)ON=C1CC2CCC(C1)N2C` (configuration not stated), the EC50 in the assay listed under Rattus norvegicus was 5.5 µM; in the assay filed under Oryctolagus cuniculus it was 41 µM. Besides, the Ki in assay [1] and in assay [5] was 6.31 µM throughout. The Selectivity ratio turned out to be 20 in assay [2], 22 in assay [3] and 1.1 in assay [4].
On to `C#CCCON=C1CC2CCC(C1)N2C`, for which the figures for the EC50 in the assay listed under Rattus norvegicus and in the assay filed under Oryctolagus cuniculus were 5.3 µM and 15 µM, respectively. Further, the inhibition constant Ki in assay [1] was 31.6 µM; in assay [5], 10 µM. Besides, the values for the Selectivity ratio in assay [2], in assay [3] and in assay [4] were 19, 6.8 and 0.34, respectively.

In general, Ki refers to a dissociation constant, usually derived from enzyme kinetics or from competition with a known ligand.
